The source made the active and inactive calls. The rule behind the calls is not given here.
Key:
[1] = target: T1, Heat shock protein HSP 90-alpha (Homo sapiens, UniProt P07900); experiment: Binding affinity to recombinant human HSP90 alpha by Surface plasmon resonance analysis
HeLa [2] = experiment: Antiproliferative activity against human HeLa cells after 48 hrs by MTT assay; assay type: functional, cell-based
Method in brief: (§1)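 Cells grown in DMEM (HeLa) or RPMI 1640 (Jurkat) with 10% FBS at 37 °C and 5% CO2. Seeded at 1 × 10^4 cells/well the day before, then exposed 48 h to 10−150 μM compound (final DMSO ≤0.15% v/v), with vehicle and etoposide controls. MTT read at 550 nm; IC50 from dose–response curves versus controls; mean ± SD, ≥3 experiments in duplicate.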

Jurkat = experiment: Antiproliferative activity against human Jurkat cells after 48 hrs by MTT assay; assay type: functional, cell-based; method in brief: as §1
PBMC = experiment: Cytotoxicity against human PBMC up to 100 uM after 48 hrs by trypan blue exclusion assay; assay type: cell-based
HeLa [3] = experiment: Cell cycle arrest in human HeLa cells assessed as accumulation at G2/M phase at 10 to 20 uM after 48 hrs by propidium iodide staining based flow cytometry; assay type: functional
Method in brief: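 HeLa cells in DMEM with 10% FBS at 37 °C, 5% CO2, exposed to 10 or 20 μM for 48 h, DMSO vehicle (final ≤0.15%). Permeabilized cells stained with propidium iodide and analyzed by flow cytometry, 5000 events per sample. Percentages in hypodiploid, G0/G1, S and G2/M are given minus control values. Mean ± SD of three experiments run in duplicate.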

[4] = target: T1, Heat shock protein HSP 90-alpha; experiment: Inhibition of HSP90 alpha in human HeLa cells assessed as effect on CDC2/p34 phosphorylation at Thr161 residue at 10 uM after 48 hrs by Western blot analysis relative to GAPDH (reference value: 1); assay type: cell-based
[5] = target: T1, Heat shock protein HSP 90-alpha; experiment: Inhibition of HSP90 alpha in human HeLa cells assessed as effect on CDC2/p34 phosphorylation at Thr161 residue at 20 uM after 48 hrs by Western blot analysis relative to GAPDH (reference value: 1); assay type: cell-based
HeLa [6] = experiment: Effect on total Cdc2 expression in human HeLa cells at 10 uM after 48 hrs by Western blot analysis relative to GAPDH (reference value: 1); assay type: ADME, cell-based
HeLa [7] = experiment: Effect on total Cdc2 expression in human HeLa cells at 20 uM after 48 hrs by Western blot analysis relative to GAPDH (reference value: 1); assay type: ADME, cell-based
[8] = target: T1, Heat shock protein HSP 90-alpha; experiment: Inhibition of HSP90 alpha in human HeLa cells assessed as effect on HSP90 expression at 10 uM after 48 hrs by Western blot analysis relative to alpha-tubulin (reference value: 1); assay type: cell-based
[9] = target: T1, Heat shock protein HSP 90-alpha; experiment: Inhibition of HSP90 alpha in human HeLa cells assessed as effect on HSP90 expression at 20 uM after 48 hrs by Western blot analysis relative to alpha-tubulin (reference value: 1); assay type: cell-based
[10] = target: T1, Heat shock protein HSP 90-alpha; experiment: Inhibition of HSP90 alpha in human HeLa cells assessed as effect on HSP70 expression at 10 uM after 48 hrs by Western blot analysis relative to alpha-tubulin (reference value: 1); assay type: cell-based
[11] = target: T1, Heat shock protein HSP 90-alpha; experiment: Inhibition of HSP90 alpha in human HeLa cells assessed as effect on HSP70 expression at 20 uM after 48 hrs by Western blot analysis relative to alpha-tubulin (reference value: 1); assay type: cell-based
[12] = target: T1, Heat shock protein HSP 90-alpha; experiment: Inhibition of HSP90 alpha in human HeLa cells assessed as effect on EGFR expression at 10 uM after 48 hrs by Western blot analysis relative to GAPDH (reference value: 1); assay type: cell-based
[13] = target: T1, Heat shock protein HSP 90-alpha; experiment: Inhibition of HSP90 alpha in human HeLa cells assessed as effect on EGFR expression at 20 uM after 48 hrs by Western blot analysis relative to GAPDH (reference value: 1); assay type: cell-based
[14] = target: T1, Heat shock protein HSP 90-alpha; experiment: Inhibition of HSP90 alpha in human HeLa cells assessed as effect on AKT phosphorylation at 10 uM after 48 hrs by Western blot analysis relative to GAPDH (reference value: 1); assay type: cell-based
HeLa [15] = experiment: Effect on total AKT expression in human HeLa cells at 10 uM after 48 hrs by Western blot analysis relative to GAPDH (reference value: 1); assay type: ADME, cell-based
HeLa [16] = experiment: Effect on total AKT expression in human HeLa cells at 20 uM after 48 hrs by Western blot analysis relative to GAPDH (reference value: 1); assay type: ADME, cell-based
[17] = target: T1, Heat shock protein HSP 90-alpha; experiment: Inhibition of HSP90 alpha in human HeLa cells assessed as effect on Cyclin A expression at 10 uM after 48 hrs by Western blot analysis relative to GAPDH (reference value: 1); assay type: cell-based
[18] = target: T1, Heat shock protein HSP 90-alpha; experiment: Inhibition of HSP90 alpha in human HeLa cells assessed as effect on Cyclin A expression at 20 uM after 48 hrs by Western blot analysis relative to GAPDH (reference value: 1); assay type: cell-based
[19] = target: T1, Heat shock protein HSP 90-alpha; experiment: Inhibition of HSP90 alpha in human HeLa cells assessed as effect on ERK1 phosphorylation at 10 uM after 48 hrs by Western blot analysis relative to GAPDH (reference value: 1); assay type: cell-based
[20] = target: T1, Heat shock protein HSP 90-alpha; experiment: Inhibition of HSP90 alpha in human HeLa cells assessed as effect on ERK1 phosphorylation at 20 uM after 48 hrs by Western blot analysis relative to GAPDH (reference value: 1); assay type: cell-based
HeLa [21] = experiment: Effect on total ERK1 expression in human HeLa cells at 10 uM after 48 hrs by Western blot analysis relative to GAPDH (reference value: 1); assay type: ADME, cell-based
HeLa [22] = experiment: Effect on total ERK1 expression in human HeLa cells at 20 uM after 48 hrs by Western blot analysis relative to GAPDH (reference value: 1); assay type: ADME, cell-based

With `C=C1CC[C@H]2/C(C)=C\C[C@@H]3[C@H](C(C)C)CC(=O)[C@@]3(C)C[C@@H]12` the Kd ([1]; read-out: Kd) was 401 nM, the IC50 (HeLa [2]) was > 20 µM and the IC50 (Jurkat) was > 20 µM.

With `CC1=C2C[C@@]3(C)O[C@@](C)([C@@H]2CC1=O)[C@H]1CC(=O)[C@@](C(C)C)(CC3=O)O1` the Kd ([1]; read-out: Kd) was 120 nM, the IC50 (HeLa [2]) was > 20 µM and the IC50 (Jurkat) was > 20 µM.

With `CC(=O)O[C@H]1C[C@@](O)(C(C)C)[C@H]2C/C=C(/C)[C@@H]3CC(=O)C(C)=C3C[C@]12C` the Kd [1] was “Not Active”, the IC50 (HeLa [2]) was > 20 µM and the IC50 (Jurkat) was > 20 µM.

With `C=C1CC[C@@H]2[C@H]1C[C@]1(C)CC[C@@H](C(C)C)[C@H]1C[C@H]1O[C@@]21C` the Kd ([1]; read-out: Kd) was 130 nM, the IC50 (HeLa [2]) was > 20 µM and the IC50 (Jurkat) was > 20 µM.

With `CC1=C2C[C@]3(C)C(=O)C[C@@H](C(C)C)[C@H]3C[C@H]3O[C@@]3(C)[C@@H]2CC1=O` the Kd [1] was “Not Active”, the IC50 (HeLa [2]) was > 20 µM and the IC50 (Jurkat) was > 20 µM.

`CC1=C2C[C@]3(C)C(=O)C=C(C(C)C)C3CC(O)/C(C)=C\2CC1=O` (stereo partly specified) was tested, and the Kd [1] was “Not Active”, the IC50 (HeLa [2]) was > 20 µM and the IC50 (Jurkat) was > 20 µM.

In the case of `CC1=C2C[C@]3(C)C(=O)C=C(C(C)C)[C@H]3C[C@H]3O[C@@]3(C)[C@@H]2CC1=O`, the Kd [1] is reported as “Not Active”, the IC50 (HeLa [2]) is reported as > 20 µM and the IC50 (Jurkat) is reported as > 20 µM.

With `C/C1=C/C[C@@H]2[C@H](C(C)C)CC(=O)[C@@]2(C)/C=C2/C(C)CCC12` (stereo partly specified) the Kd ([1]; read-out: Kd) was 20.5 nM, the IC50 (HeLa [2]) was > 20 µM and the IC50 (Jurkat) was > 20 µM.

In the case of `CC1=C2C[C@]3(C)C(=O)C[C@@H](C(C)(C)O)[C@H]3C/C=C(/C)[C@@H]2CC1=O`, the Kd ([1]; read-out: Kd) is reported as 15.3 nM, the IC50 (HeLa [2]) is reported as > 20 µM and the IC50 (Jurkat) is reported as > 20 µM. The Activity (PBMC) was “Non-Toxic”, the Activity (HeLa [3]) was “Active” and the fold change (FC) [4] was 0.2. The fold change (FC) [5] was 0.1, the “fold change (FC)” value (HeLa [6]) was 1.8 and the “fold change (FC)” value (HeLa [7]) was 1.5. The fold change (FC) [8] was 1.4, the fold change (FC) [9] was 1.3 and the fold change (FC) [10] was 1. For the same molecule, the fold change (FC) [11] was 0.8, the fold change (FC) [12] was 1.3 and the fold change (FC) [13] was 1.4. For the same molecule, the fold change (FC) [14] was 0.3, the “fold change (FC)” value (HeLa [15]) was 1 and the “fold change (FC)” value (HeLa [16]) was 1. The fold change (FC) [17] was 1, the fold change (FC) [18] was 1.2 and the fold change (FC) [19] was 0.5. The fold change (FC) [20] was 0.3, the “fold change (FC)” value (HeLa [21]) was 1.2 and the “fold change (FC)” value (HeLa [22]) was 1.2.

`C/C1=C/C[C@@H]2[C@H](C(C)C)CC[C@@]2(C)CC23OC2(C)CC[C@@H]13` (stereo partly specified) was tested, and the Kd [1] was “Not Active”, the IC50 (HeLa [2]) was > 20 µM and the IC50 (Jurkat) was > 20 µM.

In the case of `CC1=C2C[C@]3(C)C(=O)C=C(C(C)C)[C@H]3C/C=C(/C)[C@@H]2CC1=O`, the Kd ([1]; read-out: Kd) is reported as 1740 nM, the IC50 (HeLa [2]) is reported as > 20 µM and the IC50 (Jurkat) is reported as > 20 µM.

With `CC1=C2C[C@]3(C)C(=O)C[C@@H](C(C)C)[C@H]3C/C=C(/C)[C@@H]2CC1=O` [HYPOESTENONE] the Kd ([1]; read-out: Kd) was 1000 nM, the IC50 (HeLa [2]) was > 20 µM and the IC50 (Jurkat) was > 20 µM.

`CC1=CCC23OC4(C[C@]2(C)C(=O)C=C3C(C)C)[C@H](C)C(=O)C[C@@H]14` (stereo partly specified) was tested, and the Kd ([1]; read-out: Kd) was 217 nM, the IC50 (HeLa [2]) was > 20 µM and the IC50 (Jurkat) was > 20 µM.

In the case of `CC1=C2C[C@]3(C)CC[C@@H](C(C)C)[C@H]3C/C=C(/C)[C@@H]2CC1=O`, the Kd ([1]; read-out: Kd) is reported as 28 nM, the IC50 (HeLa [2]) is reported as > 20 µM and the IC50 (Jurkat) is reported as > 20 µM.

In the case of `CC(C)[C@@H]1CC(=O)[C@@]2(C)/C=C3\C(CC[C@@]3(C)O)[C@]3(C)O[C@@H]3CC12` (stereo partly specified), the Kd ([1]; read-out: Kd) is reported as 45 nM, the IC50 (HeLa [2]) is reported as > 20 µM and the IC50 (Jurkat) is reported as > 20 µM.

— ChEMBL document CHEMBL4422696, “Fusicoccane Diterpenes from Hypoestes forsskaolii as Heat Shock Protein 90 (Hsp90) Modulators” (J Nat Prod, 2019)
